The source made the active and inactive calls. The calls are words filed in the database; no cut-off is given here.
Tests used:
[1] = target: Tyrosine-protein kinase HCK (Homo sapiens) (UniProt P08631); test: Inhibition of HCK (unknown origin) assessed as remaining activity at 1 uM by Kinome scan method relative to control
[2] = target: Ribosomal protein S6 kinase alpha-1 (Homo sapiens) (UniProt Q15418); test: Inhibition of C-terminal kinase domain RSK1 (unknown origin) assessed as remaining activity at 1 uM by Kinome scan method relative to control
Procedure, shortened: (§1)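 Active-site-dependent competition-binding (KINOMEscan) panel of 468 kinases, test compound at 1 μM (from a 10 mM DMSO stock). Read-out is ctrl% = (test signal − positive control signal)/(negative control signal − positive control signal) × 100. DMSO is the negative control (100%) and a control compound is the positive control (0%). Lower ctrl% means tighter binding.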

[3] = target: TGF-beta receptor type-1 (Homo sapiens) (UniProt P36897); test: Inhibition of TGFBR1 (unknown origin) assessed as remaining activity at 1 uM by Kinome scan method relative to control
[4] = target: cAMP-dependent protein kinase catalytic subunit alpha (Homo sapiens) (UniProt P17612); test: Inhibition of PKAC-alpha (unknown origin) assessed as remaining activity at 1 uM by Kinome scan method relative to control
[5] = tested on: Tyrosine-protein kinase ABL1 (Homo sapiens), P00519 [Y253F]; test: Inhibition of phosphorylated ABL1 Y253F mutant (unknown origin) assessed as remaining activity at 1 uM by Kinome scan method relative to control
[6] = target: Serine/threonine-protein kinase DCLK3 (Homo sapiens) (UniProt Q9C098); test: Inhibition of DCAMKL3 (unknown origin) assessed as remaining activity at 1 uM by Kinome scan method relative to control
[7] = target: RAF proto-oncogene serine/threonine-protein kinase (Homo sapiens) (UniProt P04049); test: Inhibition of RAF1 (unknown origin) assessed as remaining activity at 1 uM by Kinome scan method relative to control
[8] = target: Tyrosine-protein kinase receptor UFO (Homo sapiens) (UniProt P30530); test: Inhibition of AXL (unknown origin) assessed as remaining activity at 1 uM by Kinome scan method relative to control; procedure, shortened: as §1
[9] = target: Serine/threonine-protein kinase ULK2 (Homo sapiens) (UniProt Q8IYT8); test: Inhibition of ULK2 (unknown origin) assessed as remaining activity at 1 uM by Kinome scan method relative to control
Serine/threonine-protein kinase ULK2 (Homo sapiens), sequence (Q8IYT8 whole entry): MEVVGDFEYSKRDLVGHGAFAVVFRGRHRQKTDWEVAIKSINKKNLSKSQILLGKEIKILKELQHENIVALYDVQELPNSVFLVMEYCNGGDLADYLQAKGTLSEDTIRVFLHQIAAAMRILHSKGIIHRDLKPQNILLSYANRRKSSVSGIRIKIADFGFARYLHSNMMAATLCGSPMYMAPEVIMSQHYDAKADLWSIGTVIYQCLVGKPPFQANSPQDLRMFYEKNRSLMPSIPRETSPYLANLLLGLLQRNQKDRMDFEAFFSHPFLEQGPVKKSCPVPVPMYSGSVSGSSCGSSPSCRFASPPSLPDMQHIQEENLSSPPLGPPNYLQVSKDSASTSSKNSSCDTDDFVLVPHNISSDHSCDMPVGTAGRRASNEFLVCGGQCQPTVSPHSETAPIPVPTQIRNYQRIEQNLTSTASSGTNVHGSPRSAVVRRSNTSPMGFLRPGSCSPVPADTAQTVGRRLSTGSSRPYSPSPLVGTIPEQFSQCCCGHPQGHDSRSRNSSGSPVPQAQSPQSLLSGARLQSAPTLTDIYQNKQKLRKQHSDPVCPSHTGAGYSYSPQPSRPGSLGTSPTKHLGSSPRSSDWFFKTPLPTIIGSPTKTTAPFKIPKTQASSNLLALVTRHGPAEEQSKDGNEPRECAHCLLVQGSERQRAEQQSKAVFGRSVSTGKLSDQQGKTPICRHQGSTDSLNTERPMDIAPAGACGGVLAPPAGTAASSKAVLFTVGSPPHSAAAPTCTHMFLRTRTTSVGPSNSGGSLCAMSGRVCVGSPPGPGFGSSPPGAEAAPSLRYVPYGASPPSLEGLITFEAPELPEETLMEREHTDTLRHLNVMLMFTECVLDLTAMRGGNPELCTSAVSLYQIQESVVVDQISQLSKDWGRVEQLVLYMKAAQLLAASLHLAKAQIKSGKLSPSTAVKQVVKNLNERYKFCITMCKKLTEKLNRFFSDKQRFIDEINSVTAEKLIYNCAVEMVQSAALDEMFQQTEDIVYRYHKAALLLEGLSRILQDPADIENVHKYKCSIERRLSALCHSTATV

[10] = target: Serine/threonine-protein kinase 3 (Homo sapiens) (UniProt Q13188); conditions: dose 100.0 µM
Serine/threonine-protein kinase 3 (Homo sapiens), sequence (Q13188 whole entry): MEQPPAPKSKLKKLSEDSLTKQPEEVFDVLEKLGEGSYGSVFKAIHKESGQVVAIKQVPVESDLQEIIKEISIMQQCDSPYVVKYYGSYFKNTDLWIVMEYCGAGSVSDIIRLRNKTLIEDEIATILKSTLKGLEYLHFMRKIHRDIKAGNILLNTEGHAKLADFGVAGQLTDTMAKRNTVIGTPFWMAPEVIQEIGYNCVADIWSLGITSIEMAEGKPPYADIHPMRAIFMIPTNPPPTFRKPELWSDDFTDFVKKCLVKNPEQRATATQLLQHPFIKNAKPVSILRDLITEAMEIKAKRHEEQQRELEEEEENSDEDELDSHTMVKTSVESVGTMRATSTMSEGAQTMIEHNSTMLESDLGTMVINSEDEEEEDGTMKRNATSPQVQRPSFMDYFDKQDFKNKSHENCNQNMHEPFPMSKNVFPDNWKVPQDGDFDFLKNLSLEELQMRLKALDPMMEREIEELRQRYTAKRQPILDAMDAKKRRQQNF

[11] = target: Beta-adrenergic receptor kinase 1 (Homo sapiens) (UniProt P25098); test: Inhibition of GRK2 (unknown origin) assessed as remaining activity at 1 uM by Kinome scan method relative to control
Beta-adrenergic receptor kinase 1 (Homo sapiens), sequence (P25098 whole entry): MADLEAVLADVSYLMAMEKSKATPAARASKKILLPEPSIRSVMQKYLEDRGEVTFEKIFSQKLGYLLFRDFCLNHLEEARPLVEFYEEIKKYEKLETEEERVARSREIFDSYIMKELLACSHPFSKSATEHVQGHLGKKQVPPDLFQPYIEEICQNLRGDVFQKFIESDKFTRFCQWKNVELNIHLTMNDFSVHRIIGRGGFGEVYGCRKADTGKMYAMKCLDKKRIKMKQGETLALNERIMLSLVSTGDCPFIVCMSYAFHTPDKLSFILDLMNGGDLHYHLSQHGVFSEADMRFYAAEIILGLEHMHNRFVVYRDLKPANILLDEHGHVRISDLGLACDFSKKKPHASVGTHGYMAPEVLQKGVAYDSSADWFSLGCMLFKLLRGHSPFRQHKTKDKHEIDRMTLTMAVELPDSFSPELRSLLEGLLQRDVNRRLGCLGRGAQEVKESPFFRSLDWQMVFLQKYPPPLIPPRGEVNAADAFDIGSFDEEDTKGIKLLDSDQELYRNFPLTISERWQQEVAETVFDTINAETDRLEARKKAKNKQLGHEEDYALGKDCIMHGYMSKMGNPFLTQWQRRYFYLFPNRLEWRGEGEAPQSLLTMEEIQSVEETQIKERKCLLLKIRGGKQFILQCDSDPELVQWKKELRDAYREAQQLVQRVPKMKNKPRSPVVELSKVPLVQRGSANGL

[12] = target: Interleukin-1 receptor-associated kinase 1 (Homo sapiens) (UniProt P51617); test: Inhibition of IRAK1 (unknown origin) assessed as remaining activity at 1 uM by Kinome scan method relative to control
Interleukin-1 receptor-associated kinase 1 (Homo sapiens), sequence (P51617 whole entry, looked up): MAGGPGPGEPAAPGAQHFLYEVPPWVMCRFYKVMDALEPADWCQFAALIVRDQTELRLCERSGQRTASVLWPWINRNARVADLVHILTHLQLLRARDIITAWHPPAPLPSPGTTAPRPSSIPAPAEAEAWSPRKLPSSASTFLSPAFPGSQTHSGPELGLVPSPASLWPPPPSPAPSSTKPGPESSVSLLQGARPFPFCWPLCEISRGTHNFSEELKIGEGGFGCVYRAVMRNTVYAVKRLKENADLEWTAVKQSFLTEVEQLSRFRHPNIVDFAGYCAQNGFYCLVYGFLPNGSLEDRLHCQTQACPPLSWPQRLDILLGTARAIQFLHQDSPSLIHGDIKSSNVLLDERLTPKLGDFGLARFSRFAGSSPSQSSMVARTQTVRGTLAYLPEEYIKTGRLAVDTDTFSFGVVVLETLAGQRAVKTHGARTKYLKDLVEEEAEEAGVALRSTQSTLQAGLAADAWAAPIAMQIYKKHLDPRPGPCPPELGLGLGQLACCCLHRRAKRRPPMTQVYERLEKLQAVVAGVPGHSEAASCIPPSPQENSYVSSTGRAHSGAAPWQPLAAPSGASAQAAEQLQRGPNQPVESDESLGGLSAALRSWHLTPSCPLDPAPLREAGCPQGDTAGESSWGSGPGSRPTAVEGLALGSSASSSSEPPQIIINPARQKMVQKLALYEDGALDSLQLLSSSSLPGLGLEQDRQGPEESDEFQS

[13] = target: Mitogen-activated protein kinase 14 (Homo sapiens) (UniProt Q16539); test: Inhibition of P38alpha (unknown origin) assessed as remaining activity at 1 uM by Kinome scan method relative to control
[14] = target: Serine/threonine-protein kinase tousled-like 2 (Homo sapiens) (UniProt Q86UE8); test: Inhibition of TLK2 (unknown origin) assessed as remaining activity at 1 uM by Kinome scan method relative to control
[15] = tested on: HepG2; test: Inhibition of Flag-tagged MST1 Y101F mutant (unknown origin) in human HepG2 cells assessed as MOB1 phosphorylation level at 0.3 to 10 uM by immunoblot analysis; assay type: cell-based; conditions: dose 0.3-10 µM
[16] = organism: Homo sapiens; test: Inhibition of ALK C1156V mutant (unknown origin) assessed as remaining activity at 1 uM by Kinome scan method relative to control
Procedure, shortened: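 KINOMEscan active-site-dependent competition-binding panel of 468 kinases, compound at 1 μM from a DMSO stock. Result reported as ctrl% = (test signal − positive control signal)/(negative control signal − positive control signal) × 100. The negative control is DMSO (100%) and the positive control is a control compound (0%). Lower ctrl% means tighter binding.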

[17] = target: Phosphatidylinositol 4-phosphate 3-kinase C2 domain-containing subunit beta (Homo sapiens) (UniProt O00750); test: Inhibition of PIK3C2B (unknown origin) assessed as remaining activity at 1 uM by Kinome scan method relative to control
[18] = tested on: HepG2; test: Inhibition of Flag-tagged MST1 Y101F mutant (unknown origin) in human HepG2 cells assessed as MOB1 phosphorylation level at 3 uM by immunoblot analysis; assay type: cell-based
[19] = tested on: RAW264.7; test: Inhibition of MST1/2 (unknown origin) in mouse RAW264.7 cells assessed as H2O2 stimulated MOB1 phosphorylation level at 1 to 3 uM by immunoblot analysis; assay type: cell-based; conditions: dose 1-3 µM
[20] = target: Dual specificity tyrosine-phosphorylation-regulated kinase 1B (Homo sapiens) (UniProt Q9Y463); test: Inhibition of DYRK1B (unknown origin) assessed as remaining activity at 1 uM by Kinome scan method relative to control
[21] = target: Tyrosine-protein kinase Yes (Homo sapiens) (UniProt P07947); test: Inhibition of YES (unknown origin) assessed as remaining activity at 1 uM by Kinome scan method relative to control
Tyrosine-protein kinase Yes (Homo sapiens), sequence (P07947 2-543 limits assumed): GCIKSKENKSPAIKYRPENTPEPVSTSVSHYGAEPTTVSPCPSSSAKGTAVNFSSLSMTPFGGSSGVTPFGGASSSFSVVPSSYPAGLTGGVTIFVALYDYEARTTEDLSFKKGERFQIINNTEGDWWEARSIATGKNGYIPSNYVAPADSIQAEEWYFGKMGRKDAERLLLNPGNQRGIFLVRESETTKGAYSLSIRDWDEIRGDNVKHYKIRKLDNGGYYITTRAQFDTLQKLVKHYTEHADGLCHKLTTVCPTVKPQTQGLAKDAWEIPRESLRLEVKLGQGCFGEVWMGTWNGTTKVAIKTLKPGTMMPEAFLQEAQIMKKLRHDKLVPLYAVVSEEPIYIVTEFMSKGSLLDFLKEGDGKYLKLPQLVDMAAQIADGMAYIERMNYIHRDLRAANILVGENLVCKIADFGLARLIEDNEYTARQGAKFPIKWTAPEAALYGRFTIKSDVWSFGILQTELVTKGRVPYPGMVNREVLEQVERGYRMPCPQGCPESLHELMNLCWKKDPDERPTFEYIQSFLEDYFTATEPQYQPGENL

[22] = target: Serine/threonine-protein kinase 32C (Homo sapiens) (UniProt Q86UX6); test: Inhibition of YANK3 (unknown origin) assessed as remaining activity at 1 uM by Kinome scan method relative to control
[23] = tested on: Mast/stem cell growth factor receptor Kit (Homo sapiens), P10721 [D816H]; test: Inhibition of KIT D816H mutant (unknown origin) assessed as remaining activity at 1 uM by Kinome scan method relative to control
[24] = tested on: Mus musculus; test: In vivo inhibition of MST1/2 in mouse assessed as YAP phosphorylation level at 1 mg/kg, ip administration and measured after between 1.5 to 6 hrs by immunoblot analysis; assay type: functional, organism-based; conditions: time 1.5-6 hrs
Procedure, shortened: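 Wild-type mice received 1 mg/kg intraperitoneally, with vehicle of 0.1% citric acid aqueous solution containing 20% Kolliphor HS 15. Livers were harvested over 0–12 h and lysates immunoblotted for p-MOB1 and p-YAP, normalized to control. Means ± SD, n = 3.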

[25] = target: Ribosomal protein S6 kinase alpha-4 (Homo sapiens) (UniProt O75676); test: Inhibition of N-terminal kinase domain RPS6KA4 (unknown origin) assessed as remaining activity at 1 uM by Kinome scan method relative to control
Ribosomal protein S6 kinase alpha-4 (Homo sapiens), sequence (O75676 whole entry, looked up, the tested form may be a part): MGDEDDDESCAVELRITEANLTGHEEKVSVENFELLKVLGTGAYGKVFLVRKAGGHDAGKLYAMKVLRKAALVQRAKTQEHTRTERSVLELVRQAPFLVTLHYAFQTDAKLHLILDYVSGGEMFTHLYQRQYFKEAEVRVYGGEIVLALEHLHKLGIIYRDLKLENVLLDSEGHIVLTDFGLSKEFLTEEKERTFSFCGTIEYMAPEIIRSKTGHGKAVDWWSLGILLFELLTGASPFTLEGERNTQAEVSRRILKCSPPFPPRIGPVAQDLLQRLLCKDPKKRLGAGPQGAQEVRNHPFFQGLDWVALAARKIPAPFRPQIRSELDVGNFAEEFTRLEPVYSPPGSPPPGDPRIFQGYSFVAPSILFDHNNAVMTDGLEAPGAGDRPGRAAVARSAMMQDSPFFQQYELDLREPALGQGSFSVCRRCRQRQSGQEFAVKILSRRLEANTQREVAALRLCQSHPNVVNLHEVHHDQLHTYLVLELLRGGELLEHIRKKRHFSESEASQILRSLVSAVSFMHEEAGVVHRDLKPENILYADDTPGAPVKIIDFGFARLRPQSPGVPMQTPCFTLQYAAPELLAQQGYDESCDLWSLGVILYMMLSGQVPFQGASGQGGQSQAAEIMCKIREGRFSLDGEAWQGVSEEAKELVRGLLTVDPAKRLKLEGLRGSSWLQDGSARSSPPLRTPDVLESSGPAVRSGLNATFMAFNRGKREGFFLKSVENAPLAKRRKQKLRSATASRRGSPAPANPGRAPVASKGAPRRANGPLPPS

[26] = target: Mitogen-activated protein kinase kinase kinase kinase 5 (Homo sapiens) (UniProt Q9Y4K4); test: Inhibition of MAP4K5 (unknown origin) assessed as remaining activity at 1 uM by Kinome scan method relative to control
[27] = tested on: Mast/stem cell growth factor receptor Kit (Homo sapiens), P10721 [V559D,V654A]; test: Inhibition of KIT V559D/V654A mutant (unknown origin) assessed as remaining activity at 1 uM by Kinome scan method relative to control
[28] = target: Serine/threonine-protein kinase 35 (Homo sapiens) (UniProt Q8TDR2); test: Inhibition of STK35 (unknown origin) assessed as remaining activity at 1 uM by Kinome scan method relative to control
Serine/threonine-protein kinase 35 (Homo sapiens), sequence (Q8TDR2 whole entry): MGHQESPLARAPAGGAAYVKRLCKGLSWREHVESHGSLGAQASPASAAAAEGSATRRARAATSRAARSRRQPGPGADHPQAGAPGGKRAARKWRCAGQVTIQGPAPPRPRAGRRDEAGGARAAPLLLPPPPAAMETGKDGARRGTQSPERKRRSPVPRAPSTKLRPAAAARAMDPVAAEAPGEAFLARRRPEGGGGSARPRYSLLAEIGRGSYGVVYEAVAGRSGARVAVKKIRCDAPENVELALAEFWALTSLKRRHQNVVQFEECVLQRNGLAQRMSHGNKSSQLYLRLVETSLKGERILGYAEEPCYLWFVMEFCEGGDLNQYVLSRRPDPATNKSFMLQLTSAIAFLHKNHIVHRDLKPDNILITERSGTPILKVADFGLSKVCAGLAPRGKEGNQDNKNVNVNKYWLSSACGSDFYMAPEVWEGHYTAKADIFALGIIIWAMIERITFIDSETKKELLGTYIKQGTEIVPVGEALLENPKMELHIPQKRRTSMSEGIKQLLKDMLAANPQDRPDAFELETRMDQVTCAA

Structure (SMILES): CN1C(=O)c2sccc2N(C)c2nc(Nc3ccc(S(N)(=O)=O)cc3)ncc21
- Activity [1]: 100%
- Activity [2]: 100%
- Activity [3]: 92%
- Activity [4]: 97%
- Activity [5]: 15%
- Activity [6]: 100%
- Activity [7]: 80%
- Activity [8]: 86%
- Activity [9]: 4.8%
- Tm [10]: 62 °C
- Activity [11]: 100%
- Activity [12]: 51%
- Activity [13]: 88%
- Activity [14]: 100%
- inhibition [15]: Active
- Activity [16]: 95%
- Activity [17]: 100%
- inhibition [18]: Active
- inhibition [19]: Active
- Activity [20]: 85%
- Activity [21]: 100%
- Activity [22]: 100%
- Activity [23]: 85%
- inhibition [24]: Active
- Activity [25]: 81%
- Activity [26]: 100%
- Activity [27]: 92%
- Activity [28]: 100%

From ChEMBL document CHEMBL5705905, “Pharmacological targeting of kinases MST1 and MST2 augments tissue repair and regeneration” (Sci Transl Med, 2016)
